Screens from PubChem BioAssay.
ROMK primary: human ROMK K+ channel modulation, primary screen. P48048. Tet-inducible ROMK, thallium flux fluorescence; actives lie on both sides. B-score at 10 µM. 2% of 130,000 active. AID 1918;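 active means signal ratio slope over the read window, or its plate-corrected B-score, at least 3 SD from the plate mean, either direction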;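 further: B-score of the F/F0 ratio slope over 7 to 12 s after thallium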
MDM2 E3 inh: inhibitors of human Mdm2 E3 ubiquitin ligase; 0.11% of 210,000 active; signal enhancement, % at 5 µM; Q00987; cell-based MDM2 ubiquitination luciferase reporter, 2 h; 0 = plate control, 100 = twice control, blank-subtracted;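 active means signal enhancement of 30% or more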;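 further: luminescence tracks abundance of the self-degrading MDM2-luciferase fusion protein; higher signal means inhibition of MDM2 E3 ligase activity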
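system = mammalian cells stably expressing self-ubiquitinating, self-degrading MDM2 E3–luciferase fusion | quantity = 2000 cells per well seeded | incubation = 4 h cell settling then 2 h compound exposure, 37 °C | signal = SteadyLite luminescence, 15 min reagent step | benchmarks = plate control and blank wells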
p97 inhibitor: human p97 ATPase inhibition; P55072; 0.42% of 220,000 active; recombinant p97 ATPase, Kinase-Glo ATP luminescence, 3 h; inhibition, % at 8 µM; AID 1481; in the data active means inhibition above about 15%
Target sequence (P55072 whole entry, looked up): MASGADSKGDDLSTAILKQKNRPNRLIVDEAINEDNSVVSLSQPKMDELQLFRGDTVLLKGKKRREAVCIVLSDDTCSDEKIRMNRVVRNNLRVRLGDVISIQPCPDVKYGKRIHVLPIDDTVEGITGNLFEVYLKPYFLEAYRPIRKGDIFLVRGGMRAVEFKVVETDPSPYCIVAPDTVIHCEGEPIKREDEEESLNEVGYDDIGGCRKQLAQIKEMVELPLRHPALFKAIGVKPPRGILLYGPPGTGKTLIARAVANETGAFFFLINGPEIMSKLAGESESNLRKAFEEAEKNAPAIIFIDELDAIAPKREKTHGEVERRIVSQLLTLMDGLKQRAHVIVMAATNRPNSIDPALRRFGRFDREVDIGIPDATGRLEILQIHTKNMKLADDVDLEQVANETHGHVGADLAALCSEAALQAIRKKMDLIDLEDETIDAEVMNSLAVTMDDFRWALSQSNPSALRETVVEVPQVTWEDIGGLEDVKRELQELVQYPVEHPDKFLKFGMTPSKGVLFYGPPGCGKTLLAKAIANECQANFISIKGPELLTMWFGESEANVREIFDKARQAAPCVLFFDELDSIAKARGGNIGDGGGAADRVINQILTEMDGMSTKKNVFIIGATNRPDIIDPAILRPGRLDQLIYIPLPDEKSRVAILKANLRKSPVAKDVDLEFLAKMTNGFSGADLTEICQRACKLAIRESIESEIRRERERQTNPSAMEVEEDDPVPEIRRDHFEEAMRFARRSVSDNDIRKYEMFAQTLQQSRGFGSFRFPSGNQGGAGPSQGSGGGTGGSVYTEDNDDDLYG
DTT redox prof: compounds producing H2O2 with reducing agent – biochemical, NIH compound library profiling, artefact control for MLSCN library redox annotation, primary screen. DTT-dependent redox cycling H2O2, phenol red/HRP absorbance; 100% = 100 µM peroxide control, 0% = buffer. activation, % at 10 µM. 0.03% of 200,000 active. AID 878;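 active means activation of at least 50% relative to the plate's high and low controls in the primary single-dose screen; inactive means activation below 50%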;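 further: compound incubated with DTT at 0.8 mM final as the reducing agent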
PKD1 kinase inh: blocks activity of human protein kinase D1; Q15139; PKD1 kinase fluorescence polarization assay; inhibition, % (no concentration beside the values); 0.056% of 200,000 active; AID 797; in the data active means inhibition above about 50%
Cl transport mod: modulates chloride dependent transport by human KCC2 | Q9H2X9 | B-score of Tl+ flux slope (higher = more flux/activation; lower = inhibition) at 10 µM | KCC2 cells, thallium flux FluoZin-2 fluorescence | 2.2% of 190,000 active;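 active means thallium flux slope and its plate-corrected score both differing from the plate sample mean at a set confidence after two filtering rounds, in either direction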;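 further: slope of fluorescence scaled to starting intensity during 10 to 20 s after thallium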
KCC2 secondary: KCC2 (human) modulation, secondary assay | shares compounds with Cl transport mod | HEK293-KCC2, thallium flux, FluoZin2 fluorescence; stronger effect = higher value | normalised thallium flux (F/F0 slope) at 10 µM | 15% of 3,700 active | AID 1713;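 active means thallium flux slope above the same plate's solvent-only control mean plus 3 SD; inconclusive means the two replicate wells disagree; inactive means no significant difference from solvent-only control wells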
KCC2 bumet counter: bumetanide-insensitive thallium flux in KCC2 cells with ouabain, counter-screen. shares compounds with Cl transport mod. HEK293-KCC2 + bumetanide/ouabain, thallium flux FluoZin2; stronger effect = higher value. normalized thallium flux at 10 µM. 49% of 3,700 active;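 active means thallium entry rate above the same plate's blocked-transporter control wells by more than 3 SD; inconclusive means the two repeat wells disagree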;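 further: raw slope of fluorescence over initial fluorescence between 10 and 20 s after thallium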
KCC2 sec2: KCC2 (human) modulation, second secondary assay; shares compounds with Cl transport mod; HEK293-KCC2, thallium flux FluoZin2 fluorescence; actives lie on both sides; F/F0 rise rate, 10–20 s post-thallium; normalized thallium flux at 10 µM; 23% of 3,700 active; AID 1715;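 active means thallium flux slope more than 3 SD above or below the plate's solvent-only control mean, mostly below; inconclusive means the two repeat wells disagreed; inactive means no significant shift from solvent-only controls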
HEK counter1: counter-screen for KCC2 modulators: effect in parental HEK293 cells; shares compounds with Cl transport mod; thallium flux FluoZin2, ouabain; baseline-ratio fluorescence slope, 10–20 s after thallium; thallium flux rate (normalised fluorescence) at 10 µM; 46% of 3,700 active; AID 1716;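 active means thallium flux rate significantly above the same plate's solvent-only control wells, beyond their mean plus 3 SD; inconclusive means the two replicate wells gave conflicting results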
KCC2 retest ouab: confirmation of human KCC2 modulators with ouabain. raw Tl+ flux slope (below DMSO = inhibition, above = activation) at 10 µM. AID 1717. HEK293-KCC2, thallium flux FluoZin2 fluorescence; bidirectional: low = inhibitor, high = activator. 48% of 3,700 active. shares compounds with Cl transport mod;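 active means thallium flux slope beyond 3 SD from same-plate DMSO control mean in most replicates, usually higher, sometimes lower; inconclusive means repeat tests gave conflicting results; inactive means no significant difference from controls in most replicates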;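 further: slope of initial-normalized fluorescence between seconds 10 and 20 after thallium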
HEK293 Tl flux2: acts in parental HEK cells, second KCC2 counter-screen; shares compounds with Cl transport mod; HEK293 parental, thallium flux FluoZin-2 fluorescence slope; thallium flux slope at 10 µM; 33% of 3,700 active; AID 1718;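 active means thallium flux slope above the same plate's solvent-control mean plus 3 SD in both duplicate wells; inconclusive means duplicate wells that disagreed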;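 further: run without ouabain in cells lacking the KCC2 cotransporter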
Hits are given with their value. Compounds with a hit are over-represented: about 3.4% of the library has one in this group of screens.

Screening OC1(CNCc2cn[nH]c2-c2cc3ccccc3o2)CCCCC1 returned ROMK primary inactive, MDM2 E3 inh inactive, p97 inhibitor inactive, DTT redox prof inactive, PKD1 kinase inh inactive and Cl transport mod inactive.
Cc1ccccc1C(=O)NC(=S)Nc1ccccc1N1CCCC1 was read as ROMK primary inactive, MDM2 E3 inh inactive, p97 inhibitor inactive, DTT redox prof inactive, PKD1 kinase inh inactive, Cl transport mod 11, KCC2 secondary inactive, KCC2 bumet counter 0.025, KCC2 sec2 inactive, HEK counter1 0.026, KCC2 retest ouab 0.03 and HEK293 Tl flux2 0.015.
`O=C(O)c1cc([N+](=O)[O-])ccc1NCc1ccccc1` gave ROMK primary inactive, p97 inhibitor inactive, DTT redox prof inactive, PKD1 kinase inh inactive, Cl transport mod -5.3, KCC2 secondary inactive, KCC2 bumet counter inactive, KCC2 sec2 0.025, HEK counter1 inactive, KCC2 retest ouab inconclusive and HEK293 Tl flux2 inactive.
`CC1(C)Cc2c(C#N)c(N3CCN(C(=O)c4ccco4)CC3)nc(Cc3ccccc3)c2CO1` gave ROMK primary inactive, MDM2 E3 inh inactive, p97 inhibitor inactive, DTT redox prof inactive, PKD1 kinase inh inactive, KCC2 secondary inactive, KCC2 bumet counter inactive, KCC2 sec2 inactive, HEK counter1 inconclusive, KCC2 retest ouab 0.017 and HEK293 Tl flux2 inactive.
For O=C(Nc1nc2c(F)cc(F)cc2s1)c1ccccn1 the results were ROMK primary inactive, MDM2 E3 inh inactive, p97 inhibitor inactive, DTT redox prof inactive, PKD1 kinase inh inactive, Cl transport mod 23, KCC2 secondary 0.02, KCC2 bumet counter 0.11, KCC2 sec2 inactive, HEK counter1 0.039, KCC2 retest ouab 0.076 and HEK293 Tl flux2 0.015.
`COc1cccc(C(=O)Nc2ccc(F)cc2F)c1` gave ROMK primary inactive, MDM2 E3 inh inactive, p97 inhibitor inactive, DTT redox prof inactive and PKD1 kinase inh inactive.
For Cc1ccc(C)c(NC(=O)CSc2nnc([C@@H](N)Cc3ccccc3)o2)c1 the results were MDM2 E3 inh inactive, p97 inhibitor inactive, DTT redox prof inactive, PKD1 kinase inh inactive, Cl transport mod -4.3, KCC2 secondary inactive, KCC2 bumet counter inactive, KCC2 sec2 inconclusive, HEK counter1 inactive, KCC2 retest ouab 0.014 and HEK293 Tl flux2 inconclusive.
Fc1ccc(-n2ncc3c(SCc4cccnc4)ncnc32)cc1 was read as MDM2 E3 inh inactive, p97 inhibitor inactive, DTT redox prof inactive, PKD1 kinase inh inactive, Cl transport mod 21, KCC2 secondary inactive, KCC2 bumet counter 0.026, KCC2 sec2 inconclusive, HEK counter1 0.029, KCC2 retest ouab 0.031 and HEK293 Tl flux2 0.023.
For COc1ccc(CNC(=O)Cn2cc([N+](=O)[O-])nc2C)cc1 the results were ROMK primary inactive, MDM2 E3 inh inactive, p97 inhibitor inactive, DTT redox prof inactive, PKD1 kinase inh inactive and Cl transport mod inactive.
For CCc1cc(-c2n[nH]c(=S)n2-c2cccc(C)c2)cs1 the results were ROMK primary inactive, MDM2 E3 inh inactive, p97 inhibitor inactive, DTT redox prof inactive, PKD1 kinase inh inactive, Cl transport mod 43, KCC2 secondary 0.012, KCC2 bumet counter 0.11, KCC2 sec2 inactive, HEK counter1 0.02, KCC2 retest ouab 0.047 and HEK293 Tl flux2 inactive.
Screening Cc1ccc(S(=O)(=O)N(CCC(=O)O)Cc2ccc(Cl)cc2)cc1 returned ROMK primary inactive, MDM2 E3 inh inactive, p97 inhibitor inactive, DTT redox prof inactive, PKD1 kinase inh inactive, KCC2 secondary inactive, KCC2 bumet counter 0.0067, KCC2 sec2 0.022, HEK counter1 inactive, KCC2 retest ouab 0.013 and HEK293 Tl flux2 inactive.
For Cc1cc(-c2nc3cccnc3s2)ccc1NS(=O)(=O)c1ccc2c(c1)OCCO2 the results were MDM2 E3 inh inactive, p97 inhibitor inactive, DTT redox prof inactive, PKD1 kinase inh inactive, Cl transport mod -3.9, KCC2 secondary inactive, KCC2 bumet counter inactive, KCC2 sec2 inactive, HEK counter1 inactive, KCC2 retest ouab inactive and HEK293 Tl flux2 inactive.
`Cc1noc(C(=O)NCc2ccc(F)cc2)c1Cl` gave MDM2 E3 inh inactive, p97 inhibitor inactive, DTT redox prof inactive, PKD1 kinase inh inactive, Cl transport mod 6.8, KCC2 secondary inactive, KCC2 bumet counter inactive, KCC2 sec2 inactive, HEK counter1 inactive, KCC2 retest ouab inactive and HEK293 Tl flux2 inactive.
Screening O/N=C\c1cccn1-c1nccs1 returned ROMK primary inactive, MDM2 E3 inh inactive, p97 inhibitor inactive, DTT redox prof inactive, PKD1 kinase inh inactive and Cl transport mod inactive.
`Cc1ccccc1C(=O)N1CCN(c2ccc(NC(=O)c3ccccc3[N+](=O)[O-])cc2)CC1` gave ROMK primary inactive, MDM2 E3 inh inactive, p97 inhibitor inactive, DTT redox prof inactive, PKD1 kinase inh inactive and Cl transport mod inactive.
For N#Cc1c(NC(=O)c2ccccc2)sc2c1CCC2 the results were ROMK primary inactive, MDM2 E3 inh inactive, p97 inhibitor inactive, DTT redox prof inactive, PKD1 kinase inh inactive, KCC2 secondary inactive, KCC2 bumet counter inactive, KCC2 sec2 inactive, HEK counter1 inactive, KCC2 retest ouab inactive and HEK293 Tl flux2 inactive.
CCOc1ccc(CCNC(=O)C2=C(C)C(=O)OC23CCC(C)CC3)cc1 (centres undefined) was read as ROMK primary inactive, p97 inhibitor inactive, DTT redox prof inactive, PKD1 kinase inh inactive and Cl transport mod inactive.
For COc1ccc(/C=C/C(=O)NC(=S)NNC(=O)c2c(-c3ccccc3)noc2C)cc1 the results were ROMK primary inactive, MDM2 E3 inh inactive, p97 inhibitor inactive, DTT redox prof inactive, PKD1 kinase inh inactive, Cl transport mod 7.1, KCC2 secondary 0.013, KCC2 bumet counter 0.037, KCC2 sec2 inactive, HEK counter1 0.018, KCC2 retest ouab inconclusive and HEK293 Tl flux2 0.012.
O=C(N/N=C/c1cccnc1)c1ccc2c(c1)OCCO2 was read as ROMK primary inactive, MDM2 E3 inh inactive, p97 inhibitor inactive, DTT redox prof inactive, PKD1 kinase inh inactive and Cl transport mod inactive.
